Bioassay records from PubChem.
Compounds with a hit are over-represented: about 0.6% of the library has one in this group of screens.
STK33 kinase inh: blocks human STK33 kinase activity | inhibition, % at 10 µM | Q9BYT3 | AID 2661 | purified STK33, MBP phosphorylation, ADP-Glo luminescence | 320,000 compounds, 0.073% hits;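 active = inhibition at or above 25%, using the most active replicate where run in duplicate; inactive = inhibition below 25%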
Efflux pump inh: antifungal efflux pump inhibition, Nile Red retention. 330,000 compounds, 0.44% hits. S. cerevisiae Candida pump triplex. inhibition, % at 10 µM;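 active = plate passing quality check with inhibition over a set limit, or well fluorescence over plate mean plus 4 SD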;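 note: Nile Red retained in pooled yeast measured as flow cytometry median fluorescence; 0% = buffer negative control and 100% = Enniatin B positive control; higher means more Nile Red kept so more efflux inhibition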
GSK3 alpha inh: inhibitors of human GSK-3 alpha kinase; P49840; ADP-Glo luminescence, 60 min; inhibition, % at 10 µM; 320,000 compounds, 0.1% hits; AID 2650;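 active = more than half of replicates show inhibition above 20%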;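 note: GST-tagged GSK-3 alpha with peptide substrate and 25 µM ATP; 0% = DMSO neutral wells and 100% = GW8510 positive control wells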
GSK3beta inhib: blocks human GSK3beta kinase activity. P49841. GST-GSK3beta kinase, ADP-Glo luminescence, 60 min; hits give low values. activity score (negative = inhibition), % at 10 µM. 300,000 compounds, 0.038% hits;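 active = more than half of replicate wells score below -50%, meaning over 50% inhibition versus plate controls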;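 note: 0% = median DMSO wells and -100% = median GW8510 positive control wells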
Target sequence (P49841 whole entry, looked up): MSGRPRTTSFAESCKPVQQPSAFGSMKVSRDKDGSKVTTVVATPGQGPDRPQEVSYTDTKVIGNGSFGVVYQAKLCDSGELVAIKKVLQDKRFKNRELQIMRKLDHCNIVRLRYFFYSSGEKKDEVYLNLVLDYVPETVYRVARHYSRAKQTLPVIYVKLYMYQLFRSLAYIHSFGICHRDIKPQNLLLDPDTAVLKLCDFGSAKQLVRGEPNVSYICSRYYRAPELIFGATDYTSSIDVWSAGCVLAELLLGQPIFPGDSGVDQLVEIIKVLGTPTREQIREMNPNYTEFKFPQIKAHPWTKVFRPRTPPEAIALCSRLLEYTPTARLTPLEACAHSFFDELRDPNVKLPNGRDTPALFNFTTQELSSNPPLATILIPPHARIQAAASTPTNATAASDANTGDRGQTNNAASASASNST
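Test system: GST-fused GSK3beta enzyme, cell-free | Quantity: 1.6 ng GST-GSK3beta enzyme per well | Reagent: 25 µM ATP with peptide substrate | Schedule: 60 min enzyme reaction, room temperature | Signal: Luminescent ADP-Glo measurement of ADP formed | Read-out basis: Score relative to plate controls | Control set: DMSO and 20 µM GW8510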
PolyA inhibitor: blocks polyadenylation in yeast reporter cells | 300,000 compounds, 0.02% hits | activity score, % at 12 µM | S. cerevisiae SKY197-pL101 polyadenylation reporter, beta-gal luminescence; efflux-impaired pdr1/pdr3 knockout yeast; score 100 = 6 SD above DMSO;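 active = lowest replicate activity score at least 50, where 100 means six control SD above control mean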;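 note: yeast exposed to compound for 9 h at 30 °C; higher score means more reporter readthrough which indicates perturbed polyadenylation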
Yeast cmpd fluor: counter-screen for efflux pump inhibitors: compound fluorescence | S. cerevisiae AD/pABC3, flow cytometry | fluorescence ratio to DMSO, % at 10 µM | 1,700 compounds, 4% hits | shares compounds with Efflux pump inh;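 active = fluorescence ratio to DMSO above its plate's cutoff, the plate mean ratio plus 5 SD, cut at about 210% in these data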;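 note: unstained yeast with no Nile Red so the signal is compound autofluorescence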
Mdr1 pump inh: Candida Mdr1 efflux pump inhibition; shares compounds with Efflux pump inh; S. cerevisiae AD/CaMDR1, Nile Red efflux, flow cytometry; inhibition, % at 10 µM; 1,700 compounds, 1% hits; in the data active = inhibition above about 26%;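 note: 0% = DMSO vehicle and 100% = reference inhibitor; higher means more Nile Red retained so more efflux inhibition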
Cdr2 pump inh: blocks the Candida albicans Cdr2 efflux pump in yeast | shares compounds with Efflux pump inh | Nile Red retention ratio vs DMSO, % at 10 µM | S. cerevisiae AD/CaCDR2, Nile Red retention, flow cytometry | 1,700 compounds, 4% hits; in the data active = Nile Red retention ratio vs DMSO above about 190%;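 note: higher ratio means more blocking of Cdr2 efflux of the dye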
CaCdr1 efflux inh: inhibitors of Candida albicans Cdr1 efflux pump; shares compounds with Efflux pump inh; S. cerevisiae AD/CaCDR1, Nile Red efflux, flow cytometry; inhibition, % at 10 µM; 1,700 compounds, 1% hits;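 active = inhibition above the screen-wide mean plus twice its standard deviation, cut at about 32% in these data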
An asterisk follows results filed as active; x = not tested or not shown; + = active, no number.

SMILES | STK33 kinase inh | Efflux pump inh | GSK3 alpha inh | GSK3beta inhib | PolyA inhibitor | Yeast cmpd fluor | Mdr1 pump inh | Cdr2 pump inh | CaCdr1 efflux inh
COc1ccc(C(=O)Nc2ccccc2)cc1NC(=O)c1cccs1 | 0.6 | 0.1 | -3.4 | -1.2 | -7.3 | x | x | x | x
Cc1cc(CNC(=O)C2CCC(=O)N(Cc3cccc(C(F)(F)F)c3)C2)no1 (stereo not drawn) | 0.7 | 0.0 | 0.7 | -9.8 | -2.3 | x | x | x | x
COc1cccc(-c2sc3ccc(OC)cc3c2-c2ccc(OCCN3CCCC3)cc2)c1 | x | 73.4* | x | x | x | 95.0 | -0.3 | + | 0.0
O=C1/C(=C/c2ccc(F)cc2)SC(=S)N1Nc1ncc(C(F)(F)F)cc1Cl | -1.3 | 0.0 | 1.9 | -1.1 | 12.5 | 100.2 | -0.2 | 107.8 | -0.1
Oc1ccccc1/C=N/N1CCCCC1 | -0.9 | 0.0 | -1.3 | 0.2 | 8.0 | x | x | x | x
C/C(=N\NC(=O)c1cccc(Cl)c1)C1C(=O)c2ccccc2C1=O | 2.0 | 12.7* | -2.1 | 4.1 | -0.4 | 92.1 | -0.1 | 101.5 | 0.0
Cc1cc(N2CCCC2)nc(-c2ccccc2O)n1 | -0.1 | -0.1 | -1.8 | 1.0 | -1.5 | x | x | x | x
CCOc1ccc(CCNC(=O)Cc2ccc(NC3=NC4CS(=O)(=O)CC4S3)cc2)cc1 (stereo not drawn) | 0.2 | 0.4* | 0.7 | 0.4 | 0.9 | 87.6 | 0.0 | 89.9 | 0.0
N#Cc1ccc(NCCc2ccccn2)c([N+](=O)[O-])c1 | -1.8 | 0.1 | 1.1 | 1.2 | 4.4 | x | x | x | x
Cc1ccc(C(=O)N/C(=C\c2ccco2)C(=O)NCCCn2ccnc2)cc1C | -0.8 | -0.1 | -1.8 | 1.3 | 12.8 | x | x | x | x
CCN(Cc1ccccc1)C(=O)COC(=O)c1cc(Cl)nc(Cl)c1 | 0.2 | 0.0 | 1.2 | 1.3 | -6.6 | x | x | x | x
COc1ccc(C(C)=O)cc1CSc1nc2cc(C(=O)O)ccc2c(=O)n1Cc1ccccc1 | -0.3 | 5.8* | -2.7 | -19.8 | -1.4 | 97.8 | -0.2 | 108.3 | 0.2
O=C(C1CCC1)N1CCc2cc(S(=O)(=O)NC3CCCC3)ccc21 | -0.4 | -0.1 | 1.2 | -0.9 | -0.6 | x | x | x | x
COc1ccccc1NC(=O)COC(=O)c1ccccc1OCC(=O)Nc1ccc(SC(F)F)cc1 | -0.3 | -0.1 | 1.5 | -7.7 | -7.3 | x | x | x | x
CC(Oc1ccccc1)C(=O)N(CCC1=CCCCC1)c1c(N)n(Cc2ccccc2)c(=O)[nH]c1=O (stereo not drawn) | -1.7 | 6.2* | -1.7 | 0.2 | -10.2 | 92.1 | -0.1 | 109.4 | 0.0
C=CCNC(=O)NC(=O)COC(=O)/C(C#N)=C/c1cc(C)n(CC(C)C)c1C | 2.0 | 2.4* | -13.2 | -14.9 | -9.5 | 100.0 | -0.4 | 102.2 | 0.0
